Hits are enriched below; roughly 11% of the tested compounds scored in any of these assays.
S1P3 ag: activates the human S1P3 receptor | S1P3 NFAT-BLA reporter cells, agonism, FRET ratio; relative to 1 µM S1P, basal subtracted | activation, % at 4.5 µM | 60,000 compounds, 0.1% hits | AID 373;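 active = activation above the screen-wide mean plus 3 SD, cut at about 4.5% in these data, passing the limit was not always enough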
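Benchmarks: high control 1 µM S1P / System: stable CHO line with human S1P3, Gα16, NFAT-BLA reporter / Dosing: single compound concentration, 4.5 µM final / Timing: 4 h compound at 37 °C, 2 h substrate at RT / Measured by: FRET β-lactamase substrate fluorescence, excitation 405 nm, 460/535 nm emission ratio, background-subtracted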
D1 mod: D1 dopamine receptor (human) allosteric modulation; P21728; HEK293 D1, CRE-luciferase, dopamine EC30 potentiation; actives deviate in either direction; B-score at 10 µM; AID 641; 58,000 compounds, 5.9% hits;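 active = luminescence count or its row- and column-corrected plate score outside the 99.7% band of the plate's sample wells, on either side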
S1P1 ag-PAM: agonists and agonism potentiators of human S1P1 receptor; activation, % at 9.5 µM; P21453; S1P1 CRE-bla cells, forskolin, beta-lactamase FRET, potentiator mode; S1P1 agonist co-added at EC20, 2 nM; 100% = saturating reference agonist, 0% = basal; AID 449; 56,000 compounds, 0.57% hits;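 active = activation above a cutoff set at the mean activation of all tested compounds plus 3 SD, cut at about 54% in these data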;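 also: forskolin at 4 µM as EC80 and the EC20 agonist is SEW2871; 100% = SEW2871 at its EC100 plus forskolin at EC80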
Target sequence (P21453 whole entry, looked up): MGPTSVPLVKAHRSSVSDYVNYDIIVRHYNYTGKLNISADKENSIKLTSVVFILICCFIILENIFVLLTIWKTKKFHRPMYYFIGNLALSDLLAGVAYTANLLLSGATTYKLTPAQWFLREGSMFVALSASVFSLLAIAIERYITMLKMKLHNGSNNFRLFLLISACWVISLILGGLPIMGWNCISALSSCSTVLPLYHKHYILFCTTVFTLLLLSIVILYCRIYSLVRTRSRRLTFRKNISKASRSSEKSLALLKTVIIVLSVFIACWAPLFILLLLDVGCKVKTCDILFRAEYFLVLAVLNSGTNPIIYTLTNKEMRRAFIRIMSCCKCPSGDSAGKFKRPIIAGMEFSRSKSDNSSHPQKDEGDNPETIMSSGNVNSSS
M1 agonist: agonists of M1 muscarinic receptor; CHO-M1 cells, Fluo-4 calcium fluorescence, agonist mode; active compounds read high; 64,000 compounds, 3% hits; B-score at 10 µM; AID 626;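 active = fluorescence rise, raw or as B-score row- and column-corrected plate score, outside the 99.7% band of its plate's samples, either direction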
M1 antagonist: blocks the rat M1 muscarinic receptor response to acetylcholine. P08482. CHO-M1 cells, Fluo-4 calcium, ACh EC80 antagonist mode; active compounds read low. B-score at 10 µM. 64,000 compounds, 3.4% hits;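 active = calcium fluorescence response, raw or row-and-column corrected B-score, differing from the plate sample mean either way at a set confidence level, mostly lower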
* hit, by the source's call; / = not tested or not shown.

SMILES	S1P3 ag	D1 mod	S1P1 ag-PAM	M1 agonist	M1 antagonist
CCCC(c1nnnn1Cc1ccco1)N1CCN(C(=O)c2ccco2)CC1 (centres undefined)	0.1	-0.615	-28.9	-0.115	0.147*
CCOC(=O)CSc1nc2cc(OCC)ccc2cc1C#N	-0.5	2.28	21.0	-1.05	-0.242
COc1ccccc1-c1nc(-c2ccc(Br)cc2)no1	-1.6	/	78.4*	0.954	-0.202
O=C(CN1CCCC1)Nc1ccc(-c2nc3cc(NC(=O)CN4CCCC4)ccc3o2)cc1	-1.2	1.44	-9.7	0.713	-0.357
c1ccc(-c2ccc(OCCCn3cncn3)cc2)cc1	0.1	/	19.5	-0.148	-0.0539
CCOC(=O)C1CC=C(Cl)CC1C(=O)Nc1nccs1 (centres undefined)	6.6	0.642	5.6	-0.193	-0.00611
Cc1cc(-c2nsc(=O)o2)c(S(C)(=O)=O)s1	-0.6	0.515	-16.8	/	/
O=S(=O)(Cc1ccccc1)N1CCc2ccccc21	0.0	-0.508	7.6	8.34*	-0.194
CCOC(=O)c1c(NC(=O)CSc2nnc(CNc3ccc(F)cc3)o2)sc(C)c1C	-0.7	-4.53*	-3.8	-0.352	0.28
CC(NC(=O)c1ccnc(C(C)(C)C)c1)c1ccccc1 (centres undefined)	-0.3	/	3.0	-0.239	0.521
COc1ccc2c(c1)CCc1c(C(=O)N3CC4(C)CC3CC(C)(C)C4)noc1-2 (centres undefined)	-1.2	0.00692	-15.7	26.7*	0.037
COCCn1c(C)cc(C(=O)COC(=O)c2n[nH]c3ccccc23)c1C	1.2	-8.37*	37.8	-1.98	-0.112
CCN1C(=Nc2ccc(Cl)cc2)SC/C1=C\C(=O)OC	2.0	-0.524	1.1	-0.369	0.835
COC(=O)c1ccc(CSc2nnc(SCc3ccc(C(=O)OC)o3)s2)o1	-0.2	0.331	12.3	0.314	-0.495
Cc1cc(NC(=O)C2CCN(S(=O)(=O)c3cnc[nH]3)CC2)ccc1Br	-0.1	-0.944	3.5	-0.435	-0.343
O=C(NCc1nnc(SCC(=O)N2CCCC2)o1)c1ccccc1F	/	-0.475	/	-0.498	-1.12
Cc1ccc(NC(=O)NC2=N/C(=C(/C#N)C(=O)N3CCCC3)c3ccccc32)cc1	-0.2	-3.8*	-17.0	1.68	0.236
CCSc1nc2sc3c(c2c(=O)n1C1CCCCC1)CCN(C)C3	-4.0	/	5.7	-0.89	-2.3*
COC(=O)c1ccccc1NC(=O)CC(NCc1ccccc1)C(=O)O (centres undefined)	0.1	2.38*	/	-0.433	-0.224
CCOC(=O)c1cnc(-n2nc(C)cc2C)nc1Nc1ccc2c(c1)OCO2	-1.0	1.79	3.9	0.22	-0.565
Cc1cccc(NC(=O)c2cnc3ccccn3c2=O)c1	-0.1	-4.25*	-13.3	0.606	-0.447
CN1CCN(CCCNc2nc3ccccc3c3nc(-c4ccccc4)nn23)CC1	0.3	5.95*	-11.8	1.85	-2.2
Cc1ccc(-n2c(C)cc(C(=O)COC(=O)c3c(C)noc3C)c2C)cc1	-0.1	0.315	61.6*	-1.4	-0.329
Cc1ccc(N2C(=O)[C@@H]3Cc4ccccc4CN3C2=O)cc1	-0.6	0.561	-0.9	-0.685	0.0314
O=c1[nH]c2cc3c(cc2cc1CN(Cc1nnnn1CC1CCCO1)C1CCCC1)OCO3 (centres undefined)	-0.5	-3.31*	15.2	0.587	-1.1
SMILES	S1P3 ag	D1 mod	S1P1 ag-PAM	M1 agonist	M1 antagonist
CCN(C(=O)c1coc(=O)c2ccccc12)c1cc(OC)ccc1OC	-0.1	0.373	-27.6	/	/
COc1ccccc1N1CCN(c2ccc(-c3ccccc3)nn2)CC1	/	-5.39*	/	-0.551	-0.621
CCC(C)(C)n1nnnc1C(C(C)C)N1CCSCC1 (centres undefined)	/	-1.27	/	1.46	0.471
O=C(NC1CCCCC1)c1nn2c(C(F)(F)F)cc(-c3ccco3)nc2c1Br	-0.5	0.833	-6.3	0.309	-0.115
COc1ccc(-c2nc(-c3ccc(Br)o3)no2)cc1OC	0.3	1.39	82.4*	0.0148	0.243
COC(=O)C(O)(NC(=O)NC(C)=O)C(F)(F)F (centres undefined)	-0.9	-0.514	-24.4	0.466	-0.341
O=C(CC1Nc2ccccc2NC1=O)NCc1cccnc1 (centres undefined)	0.4	-0.427	13.5	1.19	1.43*
CCCCC(=O)NC(Nc1nc(C2CC2)cs1)(C(=O)OCC)C(F)(F)F (centres undefined)	5.3*	-0.47	-19.5	0.931	-2.25
COc1ccc(C(C)(C)C)cc1NC(=O)Nc1ccc2c(c1)OCO2	-1.9	-1.11	27.3	0.897	0.81
CCOC(=O)C1=C(C)N=C2SC(CC)C(=O)N2C1c1ccc(OC(C)=O)c(OCC)c1 (centres undefined)	/	1.66	/	-0.136	0.848
O=C(COC(=O)CCC(=O)Nc1nccs1)NCc1ccco1	-1.1	0.448	6.3	-0.0097	0.54
CCNc1nc(OCCNS(=O)(=O)c2cc(C)ccc2C)nc(N(C)C)n1	-1.1	2.79	-23.7	-0.83	1.79*
COc1ccc(-c2onc3ccc(Cl)cc23)cc1OC	-0.9	12.8*	/	1.74	0.265
CCCn1c(=O)c2ccccc2n2c(SCC(=O)c3ccccc3)nnc12	-0.6	0.0174	2.5	2.29	2.51*
CCOC(=O)C1=C(C)NC(C)=C(C(=O)OCC)C1C(=O)OCC(=O)N1CCc2ccccc2C1	-1.6	1.27	10.0	2.28	-0.393
Cn1nnnc1SCc1csc(Nc2ccccc2)n1	0.6	0.1	16.6	-0.746	-0.0537
CN1CCN(Cc2nc(N)nc(Nc3ccc4c(c3)OCCO4)n2)CC1	0.4	0.0202	-2.1	0.295	1.26*
CSCC[C@H](NC(=O)OC(C)(C)C)c1nnc(SCC(N)=O)o1	0.5	-2.17*	-0.7	0.535	-0.629
O=C(CN(C1CCCCC1)S(=O)(=O)c1ccc(Cl)cc1)NCc1ccncc1	-0.2	-0.0562	-7.9	1.76	0.0309
COc1ccc(-c2cc(C(F)(F)F)n3nc(C(=O)N4CCCC4)cc3n2)cc1	-0.7	0.603	/	-0.721	1.78*
Cc1cc2nc(NC3=NCN(Cc4ccc5c(c4)OCO5)CN3)nc(C)c2cc1C	-0.5	/	-13.5	0.073	-5.08*
CCOC(=O)C1=C(N)N2C(=O)CSC2=C(C(=O)OC)C1	-3.2	/	-1.5	-0.395	0.623
Cc1sc2nc(CN(Cc3cccs3)C(=O)NC3CCCCC3)[nH]c(=O)c2c1C	-1.0	-0.0376	44.9	-0.249	1.51
COc1ccc(-c2nc3cc(NC(=O)Cc4ccc(OC)c(OC)c4)ccc3o2)cc1	-1.1	-3.93*	80.7*	-0.462	-0.627
CC(=O)OC(C(=O)NCc1ccco1)c1ccncc1 (centres undefined)	-0.8	-0.998	-7.7	0.496	0.516
Cc1cc(C(=O)CSc2nn(-c3ccccc3)c(=S)s2)c(C)n1Cc1ccco1	/	-4.74*	/	-0.294	0.0189
N/C(=N\c1nc2c(c(=O)[nH]1)CCCC2)Nc1ccccc1	-0.1	-0.302	65.1*	-0.504	-0.712
O=C(Nc1ccc2nsnc2c1)c1ccc2c(c1)OCO2	-1.4	-4.05*	-11.5	0.274	0.624
CC(=O)NC(CCS(C)(=O)=O)C(=O)Nc1ccc(Oc2ccccc2)cc1 (centres undefined)	-2.1	-0.0569	-10.9	-0.959	-0.519
